Laboratory results from ChEMBL document CHEMBL1134032, “Rational design, synthesis, and biological evaluation of rigid pyrrolidone analogues as potential inhibitors of prostate cancer cell growth” (Bioorg Med Chem Lett, 2001).

How the values were obtained:
[1] = biological target: T1, Protein kinase C epsilon type (Homo sapiens, UniProt Q02156); assay: Inhibition of [3H]-phorbol 12,13-dibutyrate (PDBu) binding to human recombinant protein kinase C epsilon
T1 sequence (Q02156 whole entry): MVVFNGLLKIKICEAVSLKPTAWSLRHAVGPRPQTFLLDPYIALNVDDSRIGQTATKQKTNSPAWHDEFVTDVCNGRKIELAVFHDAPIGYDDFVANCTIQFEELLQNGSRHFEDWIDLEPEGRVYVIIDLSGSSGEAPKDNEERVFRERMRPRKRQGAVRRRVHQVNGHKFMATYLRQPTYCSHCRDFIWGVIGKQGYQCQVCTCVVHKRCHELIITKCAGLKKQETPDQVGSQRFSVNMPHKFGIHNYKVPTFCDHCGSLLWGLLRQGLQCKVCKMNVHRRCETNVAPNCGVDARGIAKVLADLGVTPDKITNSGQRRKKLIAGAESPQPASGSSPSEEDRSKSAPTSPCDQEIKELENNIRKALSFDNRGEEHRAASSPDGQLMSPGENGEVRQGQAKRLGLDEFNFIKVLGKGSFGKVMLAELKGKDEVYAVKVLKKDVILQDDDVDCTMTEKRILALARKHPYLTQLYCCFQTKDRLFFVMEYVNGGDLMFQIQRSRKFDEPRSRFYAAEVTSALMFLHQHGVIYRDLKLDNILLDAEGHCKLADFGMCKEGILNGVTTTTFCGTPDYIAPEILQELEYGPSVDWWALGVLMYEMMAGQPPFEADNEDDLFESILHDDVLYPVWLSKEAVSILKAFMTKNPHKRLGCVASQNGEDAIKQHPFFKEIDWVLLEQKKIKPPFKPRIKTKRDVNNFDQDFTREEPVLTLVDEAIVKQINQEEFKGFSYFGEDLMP
Procedure, shortened: (§1)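 Competitive displacement of [3H]PDBu binding from recombinant human PKC isozymes (alpha, beta, gamma, delta, epsilon), each tested separately. Affinity is reported as Ki in nM.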

[2] = biological target: Protein kinase C delta type (Homo sapiens, UniProt Q05655); assay: Inhibition of [3H]-phorbol 12,13-dibutyrate (PDBu) binding to human recombinant protein kinase C delta; procedure, shortened: as §1
[3] = biological target: Protein kinase C alpha type (Homo sapiens, UniProt P17252); assay: Inhibition of [3H]-phorbol 12,13-dibutyrate (PDBu) binding to human recombinant protein kinase C alpha; procedure, shortened: as §1
[4] = biological target: Protein kinase C beta type (Homo sapiens, UniProt P05771); assay: Inhibition of [3H]-phorbol 12,13-dibutyrate (PDBu) binding to human recombinant protein kinase C beta; procedure, shortened: as §1
[5] = biological target: Protein kinase C gamma type (Homo sapiens, UniProt P05129); assay: Inhibition of [3H]-phorbol 12,13-dibutyrate (PDBu) binding to human recombinant protein kinase C gamma; procedure, shortened: as §1

Sequence of Protein kinase C delta type (Q05655 whole entry): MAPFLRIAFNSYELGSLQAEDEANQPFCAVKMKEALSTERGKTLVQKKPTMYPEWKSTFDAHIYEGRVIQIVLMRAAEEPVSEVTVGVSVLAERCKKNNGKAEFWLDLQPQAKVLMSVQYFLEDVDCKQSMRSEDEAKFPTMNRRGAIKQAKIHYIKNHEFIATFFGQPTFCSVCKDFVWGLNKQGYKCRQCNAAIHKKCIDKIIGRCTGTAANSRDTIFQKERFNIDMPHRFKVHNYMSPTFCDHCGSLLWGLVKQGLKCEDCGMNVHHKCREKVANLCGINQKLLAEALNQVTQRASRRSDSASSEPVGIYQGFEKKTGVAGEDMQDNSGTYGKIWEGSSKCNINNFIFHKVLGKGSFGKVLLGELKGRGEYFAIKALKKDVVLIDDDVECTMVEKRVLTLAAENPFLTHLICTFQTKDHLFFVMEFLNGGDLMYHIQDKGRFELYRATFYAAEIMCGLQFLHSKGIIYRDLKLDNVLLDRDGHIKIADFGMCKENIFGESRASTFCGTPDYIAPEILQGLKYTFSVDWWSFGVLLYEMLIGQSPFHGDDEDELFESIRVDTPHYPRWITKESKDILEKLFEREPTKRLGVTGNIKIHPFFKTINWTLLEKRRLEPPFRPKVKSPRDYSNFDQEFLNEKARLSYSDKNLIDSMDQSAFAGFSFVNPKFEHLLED
Sequence of Protein kinase C beta type (P05771 whole entry): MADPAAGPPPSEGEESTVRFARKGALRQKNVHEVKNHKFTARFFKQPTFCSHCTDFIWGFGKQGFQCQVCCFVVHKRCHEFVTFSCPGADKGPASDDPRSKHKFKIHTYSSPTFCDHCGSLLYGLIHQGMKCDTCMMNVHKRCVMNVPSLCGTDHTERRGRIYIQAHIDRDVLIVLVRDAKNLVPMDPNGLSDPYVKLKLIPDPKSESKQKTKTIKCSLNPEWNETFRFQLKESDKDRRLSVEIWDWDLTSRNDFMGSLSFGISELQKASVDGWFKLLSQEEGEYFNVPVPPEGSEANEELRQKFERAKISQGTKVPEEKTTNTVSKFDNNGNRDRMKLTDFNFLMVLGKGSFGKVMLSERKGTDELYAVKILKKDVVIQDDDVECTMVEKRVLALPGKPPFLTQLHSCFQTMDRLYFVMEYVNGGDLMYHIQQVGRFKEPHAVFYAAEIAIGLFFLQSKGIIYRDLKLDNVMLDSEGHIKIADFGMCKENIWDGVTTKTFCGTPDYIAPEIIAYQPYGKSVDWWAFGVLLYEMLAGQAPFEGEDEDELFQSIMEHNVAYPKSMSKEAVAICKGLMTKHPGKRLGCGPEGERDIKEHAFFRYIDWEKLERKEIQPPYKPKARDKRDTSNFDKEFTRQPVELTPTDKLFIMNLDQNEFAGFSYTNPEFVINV

| Structure (SMILES) | Ki [1] [nM] | Ki [2] [nM] | Ki [3] [nM] | Ki [4] [nM] | Ki [5] [nM] |
| --- | --- | --- | --- | --- | --- |
| CCCCCCCCC#Cc1ccc2c(c1)C[C@@H](CO)NC(=O)[C@H](C(C)C)N2C | 40 | 114 | 23 | 70 | 43 |
| CCCCCCCCCCCCCC(=O)O[C@@H]1[C@@H](C)[C@@]2(O)[C@@H](C=C(CO)C[C@]3(O)C(=O)C(C)=C[C@@H]23)[C@@H]2C(C)(C)[C@]12OC(C)=O [PHORBOL MYRISTATE ACETATE] | 0.45 | 0.8 | – | 1.8 | 4.9 |
| CCCCCCCCC#Cc1ccc2c(c1)[C@](C)(C(C)C)[C@H]1C(=O)N[C@H](CO)[C@@H]21 | 469 | 1630 | 580 | – | 279 |
